# The source made the active and inactive calls. The calls are words filed in the database; no cut-off is given here.
# Legend:
# [1] = test system: Staphylococcus aureus; assay: Antibacterial activity against methicillin-resistant Staphylococcus aureus N315 by microbroth dilution method; format: functional
# Outline: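 Minimum inhibitory concentration against MRSA N315 determined by micro broth dilution in microdilution plates.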
# [2] = test system: Enterococcus faecalis; assay: Antibacterial activity against Enterococcus faecalis by microbroth dilution method; format: functional
# [3] = test system: Staphylococcus aureus; assay: Antibacterial activity against Staphylococcus aureus by microbroth dilution method; format: functional
# [4] = test system: Staphylococcus aureus; assay: Antibacterial activity against Staphylococcus aureus ATCC 25923 by microbroth dilution method; format: functional
# [5] = test system: Staphylococcus aureus; assay: Antibacterial activity against Staphylococcus aureus ATCC 29213 by microbroth dilution method; format: functional
# [6] = test system: Klebsiella pneumoniae; assay: Antibacterial activity against Klebsiella pneumonia by microbroth dilution method; format: functional
# [7] = test system: Escherichia coli; assay: Antibacterial activity against Escherichia coli by microbroth dilution method; format: functional
# [8] = test system: Pseudomonas aeruginosa; assay: Antibacterial activity against Pseudomonas aeruginosa by microbroth dilution method; format: functional
# [9] = test system: Acinetobacter baumannii; assay: Antibacterial activity against Acinetobacter baumannii by microbroth dilution method; format: functional
# [10] = test system: Pseudomonas aeruginosa; assay: Antibacterial activity against Pseudomonas aeruginosa ATCC 27853 by microbroth dilution method; format: functional
# [11] = test system: Escherichia coli; assay: Antibacterial activity against Escherichia coli ATCC 25922 by microbroth dilution method; format: functional
# [12] = test system: Staphylococcus aureus; assay: (§1) Potentiation of (Z)-4-((bis(2-hydroxyethyl)amino)methyl)-7-((1-(4-methoxyphenyl)-3-oxo-3-(thiazol-2-yl)prop-1-en-2-yl)oxy)-2H-chromen-2-one-induced antibacterial activity against methicillin resistant Staphylococcus aureus N315 assessed as (Z)-4-((bis(2-hydroxyethyl)amino)methyl)-7-((1-(4-methoxyphenyl)-3-oxo-3-(thiazol-2-yl)prop-1-en-2-yl)oxy)-2H-chromen-2-one MIC; format: functional
# [13] = test system: Enterococcus faecalis; assay: as §1, with “Enterococcus faecalis” for “methicillin resistant Staphylococcus aureus N315”; format: functional
# [14] = test system: Klebsiella pneumoniae; assay: Potentiation of(Z)-4-((bis(2-hydroxyethyl)amino)methyl)-7-((1-(4-methoxyphenyl)-3-oxo-3-(thiazol-2-yl)prop-1-en-2-yl)oxy)-2H-chromen-2-one-induced antibacterial activity against Klebsiella pneumoniae assessed as (Z)-4-((bis(2-hydroxyethyl)amino)methyl)-7-((1-(4-methoxyphenyl)-3-oxo-3-(thiazol-2-yl)prop-1-en-2-yl)oxy)-2H-chromen-2-one MIC; format: functional
# [15] = test system: Escherichia coli; assay: as §1, with “Escherichia coli” for “methicillin resistant Staphylococcus aureus N315”; format: functional
# [16] = test system: Staphylococcus aureus; assay: Bactericidal activity against methicillin-resistant Staphylococcus aureus assessed as decrease in viable cells at 4 times MIC measured after 2 hrs by time kill assay; format: functional
# Outline: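 Time-kill kinetics against MRSA at 4 × MIC. Viable cells were counted as CFU/mL over time, including the 2 h point.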
# [17] = test system: L02; assay: Cytotoxicity against human L02 cells assessed as effect on cell viability up to 500 ug/ml by MTT assay; format: cell-based; details: dose <=500 µg/ml
# Outline: (§2)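 MTT viability assay on human hepatocyte LO2 cells and RAW 264.7 cells. The test hybrid was applied over a rising concentration series up to 500. The read-out was the percentage of living cells.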
# [18] = test system: RAW264.7; assay: Cytotoxicity against mouse RAW264.7 cells assessed as effect on cell viability up to 500 ug/ml by MTT assay; format: cell-based; details: dose <=500 µg/ml; outline: as §2
# [19] = test system: Cell membrane; assay: Induction of membrane permeabilization in methicillin resistant Staphylococcus aureus at 12 times MIC measured after 60 mins by propidium iodide staining based fluorescence assay
# Outline: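 PI–DNA fluorescence intensity was followed over time up to and beyond 60 min, compared with an untreated control.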
# [20] = test system: Staphylococcus aureus; assay: Antibacterial activity against methicillin-resistant Staphylococcus aureus up to 50 ug/ml measured after 7 passages by resistance development assay; format: functional, organism-based; details: dose microg/ml <=50
# [21] = test system: DNA; assay: Binding affinity to methicillin-resistant Staphylococcus aureus DNA assessed as maximum absorption peak at 260 nm by UV-vis spectroscopy; format: nucleic-acid assay
# [22] = test system: DNA; assay: Binding affinity to methicillin-resistant Staphylococcus aureus DNA assessed as decrease in absorption of compound-DNA complex by UV-vis spectroscopy; format: nucleic-acid assay
# [23] = test system: DNA; assay: Binding affinity to methicillin-resistant Staphylococcus aureus DNA assessed as compound-DNA interaction causing DNA replication blockage by neutral red uptake assay; format: nucleic-acid assay
# [24] = test system: Enterococcus faecalis; assay: Potentiation of norfloxacin-induced antibacterial activity against Enterococcus faecalis assessed as norfloxacin MIC; format: functional
# [25] = test system: Klebsiella pneumoniae; assay: Potentiation of norfloxacin-induced antibacterial activity against Klebsiella pneumoniae assessed as norfloxacin MIC; format: functional
# [26] = test system: Escherichia coli; assay: Potentiation of norfloxacin-induced antibacterial activity against Escherichia coli assessed as norfloxacin MIC; format: functional
# [27] = test system: Staphylococcus aureus; assay: Synergistic antibacterial activity against methicillin resistant Staphylococcus aureus N315 assessed as fractional inhibitory concentration index in presence of norfloxacin; format: functional
# [28] = test system: Enterococcus faecalis; assay: Indifferent antibacterial activity against Enterococcus faecalis assessed as fractional inhibitory concentration index in presence of norfloxacin; format: functional
# [29] = test system: Klebsiella pneumoniae; assay: Additive antibacterial activity against Klebsiella pneumoniae assessed as fractional inhibitory concentration index in presence of norfloxacin; format: functional
# [30] = test system: Escherichia coli; assay: Additive antibacterial activity against Escherichia coli assessed as fractional inhibitory concentration index in presence of norfloxacin; format: functional
Structure (SMILES),MIC [1] [µM],MIC [2] [µM],MIC [3] [µM],MIC [4] [µM],MIC [5] [µM],MIC [6] [µM],MIC [7] [µM],MIC [8] [µM],MIC [9] [µM],MIC [10] [µM],MIC [11] [µM],further results
O=C(/C(=C/c1ccccc1)Oc1ccc2c(CN(CCO)CCO)cc(=O)oc2c1)c1nccs1,130,130,260,1040,1040,1040,1040,520,1040,520,260,–
Cc1ccc(/C=C(\Oc2ccc3c(CN(CCO)CCO)cc(=O)oc3c2)C(=O)c2nccs2)cc1,63,63,126,63,126,63,16,253,253,505,126,–
O=C(/C(=C/c1c[nH]c2cc(Cl)ccc12)Oc1ccc2c(CN(CCO)CCO)cc(=O)oc2c1)c1nccs1,57,57,113,57,57,57,226,226,113,113,226,–
O=C(/C(=C/c1ccc(Cl)cc1Cl)Oc1ccc2c(CN(CCO)CCO)cc(=O)oc2c1)c1nccs1,7,228,228,456,456,228,228,114,114,228,456,–
O=C(/C(=C/c1c[nH]c2ccccc12)Oc1ccc2c(CN(CCO)CCO)cc(=O)oc2c1)c1nccs1,15,60,120,120,120,60,241,241,482,482,241,–
O=C(/C(=C/c1ccc(Br)cc1)Oc1ccc2c(CN(CCO)CCO)cc(=O)oc2c1)c1nccs1,136,136,68,272,272,1090,1090,272,543,1090,543,–
CCn1cc(C(=O)O)c(=O)c2cc(F)c(N3CCNCC3)cc21 [NORFLOXACIN],25,25,6,3,6,13,50,25,25,3,25,MIC [12]: 0.781 10^-3mM; MIC [13]: 0.781 10^-3mM; MIC [14]: 0.203 10^-3mM; MIC [15]: 0.781 10^-3mM
O=C(/C(=C/c1ccccc1Cl)Oc1ccc2c(CN(CCO)CCO)cc(=O)oc2c1)c1nccs1,61,121,121,486,486,972,972,486,486,243,243,–
O=C(/C(=C/c1ccc(F)cc1)Oc1ccc2c(CN(CCO)CCO)cc(=O)oc2c1)c1nccs1,125,125,125,251,251,251,1000,1000,251,251,251,–
Cc1ccc2c(/C=C(\Oc3ccc4c(CN(CCO)CCO)cc(=O)oc4c3)C(=O)c3nccs3)c[nH]c2c1,117,15,29,7,117,235,235,117,117,59,235,–
O=C(COc1ccc2c(CN(CCO)CCO)cc(=O)oc2c1)c1nccs1,20,316,316,633,1270,316,316,633,633,1270,633,–
O=C(/C(=C/c1ccc(Cl)cc1)Oc1ccc2c(CN(CCO)CCO)cc(=O)oc2c1)c1nccs1,121,243,243,243,243,486,486,61,243,243,486,–
O=C(/C(=C/c1ccc([N+](=O)[O-])cc1)Oc1ccc2c(CN(CCO)CCO)cc(=O)oc2c1)c1nccs1,7,119,119,60,119,238,119,476,238,238,119,–
COc1ccc(/C=C(\Oc2ccc3c(CN(CCO)CCO)cc(=O)oc3c2)C(=O)c2nccs2)cc1,4,61,61,122,122,61,15,122,244,244,244,Activity [16]: <10 CFU/ml; Activity [17]: Non-Toxic; Activity [18]: Non-Toxic; Activity [19]: Active; Activity [20]: Active; Activity [21]: Active; Activity [22]: Active; Activity [23]: Active; MIC [24]: 1.906 10^-3mM; MIC [25]: 0.953 10^-3mM; MIC [26]: 0.234 10^-3mM; fractional inhibitory concentration index (FICI) [27]: 0.45; fractional inhibitory concentration index (FICI) [28]: 1.34; fractional inhibitory concentration index (FICI) [29]: 0.58; fractional inhibitory concentration index (FICI) [30]: 0.51
CCn1cc(/C=C(\Oc2ccc3c(CN(CCO)CCO)cc(=O)oc3c2)C(=O)c2nccs2)c2ccccc21,114,14,29,7,57,229,229,114,57,57,229,–

# Source: ChEMBL document CHEMBL4823277, “Novel chalcone-conjugated, multi-flexible end-group coumarin thiazole hybrids as potential antibacterial repressors against methicillin-resistant Staphylococcus aureus” (Eur J Med Chem, 2021)
